Data from ChEMBL document CHEMBL1687778, “Genetic determinants involved in the susceptibility of Pseudomonas aeruginosa to beta-lactam antibiotics” (2010).
Converted amounts (≈) assume the structure as drawn.

Key:
Assay type in all cases: functional
[1] = test system: Pseudomonas aeruginosa; test: Antimicrobial activity against Pseudomonas aeruginosa PA14 PA5288 harboring glnK mutant gene by Etest method
Summary of the method: (§1)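 Etest MIC. Overnight LB cultures at 37°C were diluted in sterile 0.85% NaCl to about 1 × 10^7 CFU/ml. 100 µl was spread on Mueller-Hinton agar, one strip was placed per plate, and plates were incubated at 37°C for 18 h. Equal cell numbers were seeded per plate, and results were verified in triplicate. PA14 wild type was included in each set as a susceptibility control.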

[2] = test system: Pseudomonas aeruginosa; test: Antimicrobial activity against Pseudomonas aeruginosa PA14 PA0503 harboring mutation in Putative biotin synthesis protein BioC by Etest method
Summary of the method: (§2)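 Overnight LB cultures (37°C) diluted in sterile 0.85% NaCl to about 1 × 10^7 CFU/ml. 100 µl spread on Mueller-Hinton agar, one Etest strip per plate, 18 h at 37°C. Ceftazidime, imipenem and meropenem tested. Wild-type PA14 plate included in each set. Each mutant verified in triplicate.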

[3] = test system: Pseudomonas aeruginosa; test: Antimicrobial activity against Pseudomonas aeruginosa PA14 PA0667 harboring mutation in putative metallopeptidase by Etest method; summary of the method: as §2
[4] = test system: Pseudomonas aeruginosa; test: Antimicrobial activity against Pseudomonas aeruginosa PA14 PA5366 harboring pstB mutant gene by Etest method; summary of the method: as §1
[5] = test system: Pseudomonas aeruginosa; test: Antimicrobial activity against Pseudomonas aeruginosa PA14 PA14_07490/07510 harboring mutation in intergenic region by Etest method; summary of the method: as §2
[6] = test system: Pseudomonas aeruginosa; test: Antimicrobial activity against Pseudomonas aeruginosa PA14 PA3247 harboring mutation in putative aspartyl aminopeptidase by Etest method; summary of the method: as §2
[7] = test system: Pseudomonas aeruginosa; test: Antimicrobial activity against wild type Pseudomonas aeruginosa PA14 by Etest method; summary of the method: as §1
[8] = test system: Pseudomonas aeruginosa; test: Antimicrobial activity against Pseudomonas aeruginosa PA14 PA4069 harboring mutation in putative dTDP-4-rhamnose reductase-related protein by Etest method; summary of the method: as §1
[9] = test system: Pseudomonas aeruginosa; test: Antimicrobial activity against Pseudomonas aeruginosa PA14 PA4527 harboring pilC mutant gene by Etest method; summary of the method: as §1
[10] = test system: Pseudomonas aeruginosa; test: Antimicrobial activity against Pseudomonas aeruginosa PA14 PA2023 harboring galU mutant gene by Etest method; summary of the method: as §2
[11] = test system: Pseudomonas aeruginosa; test: Antimicrobial activity against Pseudomonas aeruginosa PA14 PA14_23420 harboring mutation in putative zinc-binding dehydrogenase by Etest method; summary of the method: as §2
[12] = test system: Pseudomonas aeruginosa; test: Antimicrobial activity against Pseudomonas aeruginosa PA14 PA5000 harboring wapR mutant gene by Etest method; summary of the method: as §1
[13] = test system: Pseudomonas aeruginosa; test: Antimicrobial activity against Pseudomonas aeruginosa PA14 PA4088 harboring mutation in putative aminotransferase by Etest method; summary of the method: as §1
[14] = test system: Pseudomonas aeruginosa; test: Antimicrobial activity against Pseudomonas aeruginosa PA14 PA4005 harboring mutation in conserved hypothetical protein by Etest method; summary of the method: as §1
[15] = test system: Pseudomonas aeruginosa; test: Antimicrobial activity against Pseudomonas aeruginosa PA14 PA0479 harboring mutation in putative transcriptional regulator, LysR family by Etest method; summary of the method: as §2
[16] = test system: Pseudomonas aeruginosa; test: Antimicrobial activity against Pseudomonas aeruginosa PA14 PA3978 harboring mutation in hypothetical protein by Etest method; summary of the method: as §1
[17] = test system: Pseudomonas aeruginosa; test: Antimicrobial activity against Pseudomonas aeruginosa PA14 PA5174 harboring mutation in putative beta-ketoacyl synthase by Etest method; summary of the method: as §1
[18] = test system: Pseudomonas aeruginosa; test: Antimicrobial activity against Pseudomonas aeruginosa PA14 PA5005 harboring mutation in putative carbamoyltransferase by Etest method; summary of the method: as §1
[19] = test system: Pseudomonas aeruginosa; test: Antimicrobial activity against Pseudomonas aeruginosa PA14 PA2621 harboring clpS mutant gene by Etest method; summary of the method: as §2
[20] = test system: Pseudomonas aeruginosa; test: Antimicrobial activity against Pseudomonas aeruginosa PA14 PA4946 harboring mutL mutant gene by Etest method; summary of the method: as §1
[21] = test system: Pseudomonas aeruginosa; test: Antimicrobial activity against Pseudomonas aeruginosa PA14 PA3818 harboring suhB mutant gene by Etest method; summary of the method: as §1
[22] = test system: Pseudomonas aeruginosa; test: Antimicrobial activity against Pseudomonas aeruginosa PA14 PA4007 harboring proA mutant gene by Etest method; summary of the method: as §1
[23] = test system: Pseudomonas aeruginosa; test: Antimicrobial activity against Pseudomonas aeruginosa PA14 PA3800 harboring mutation in conserved hypothetical protein by Etest method; summary of the method: as §1
[24] = test system: Pseudomonas aeruginosa; test: Antimicrobial activity against Pseudomonas aeruginosa PA14 PA1553 harboring mutation in putative cytochrome c oxidase, cbb3 type, subunit II by Etest method; summary of the method: as §2
[25] = test system: Pseudomonas aeruginosa; test: Antimicrobial activity against Pseudomonas aeruginosa PA14 PA2128 harboring cupA1 mutant gene by Etest method; summary of the method: as §2
[26] = test system: Pseudomonas aeruginosa; test: Antimicrobial activity against Pseudomonas aeruginosa PA14 PA0766 harboring mucD mutant gene by Etest method; summary of the method: as §2
[27] = test system: Pseudomonas aeruginosa; test: Antimicrobial activity against Pseudomonas aeruginosa PA14 PA3721 harboring nalC mutant gene by Etest method; summary of the method: as §1
[28] = test system: Pseudomonas aeruginosa; test: Antimicrobial activity against Pseudomonas aeruginosa PA14 PA0908 harboring mutation in hypothetical protein by Etest method; summary of the method: as §2
[29] = test system: Pseudomonas aeruginosa; test: Antimicrobial activity against Pseudomonas aeruginosa PA14 PA4459 harboring mutation in Conserved hypothetical protein by Etest method; summary of the method: as §1
[30] = test system: Pseudomonas aeruginosa; test: Antimicrobial activity against Pseudomonas aeruginosa PA14 PA0427 harboring oprM mutant gene by Etest method; summary of the method: as §2
[31] = test system: Pseudomonas aeruginosa; test: Antimicrobial activity against Pseudomonas aeruginosa PA14 PA2487 harboring mutation in hypothetical protein by Etest method; summary of the method: as §2
[32] = test system: Pseudomonas aeruginosa; test: Antimicrobial activity against Pseudomonas aeruginosa PA14 PA0764 harboring mucB mutant gene by Etest method; summary of the method: as §2
[33] = test system: Pseudomonas aeruginosa; test: Antimicrobial activity against Pseudomonas aeruginosa PA14 PA0420 harboring bioA mutant gene by Etest method; summary of the method: as §2
[34] = test system: Pseudomonas aeruginosa; test: Antimicrobial activity against Pseudomonas aeruginosa PA14 PA0807 harboring ampDh3 mutant gene by Etest method; summary of the method: as §2
[35] = test system: Pseudomonas aeruginosa; test: Antimicrobial activity against Pseudomonas aeruginosa PA14 PA4753 harboring mutation in putative RNA-binding protein by Etest method; summary of the method: as §1
[36] = test system: Pseudomonas aeruginosa; test: Antimicrobial activity against Pseudomonas aeruginosa PA14 PA14_15600 harboring mutation in conserved hypothetical protein by Etest method; summary of the method: as §2
[37] = test system: Pseudomonas aeruginosa; test: Antimicrobial activity against Pseudomonas aeruginosa PA14 PA5130 harboring mutation in putative rhodanese-like domain protein by Etest method; summary of the method: as §1
[38] = test system: Pseudomonas aeruginosa; test: Antimicrobial activity against Pseudomonas aeruginosa PA14 PA4269 harboring rpoC mutant gene by Etest method; summary of the method: as §1
[39] = test system: Pseudomonas aeruginosa; test: Antimicrobial activity against Pseudomonas aeruginosa PA14 PA3145 harboring wbpL mutant gene by Etest method; summary of the method: as §2
[40] = test system: Pseudomonas aeruginosa; test: Antimicrobial activity against Pseudomonas aeruginosa PA14 PA2963 harboring mutation in putative aminodeoxychorismate lyase by Etest method; summary of the method: as §2
[41] = test system: Pseudomonas aeruginosa; test: Antimicrobial activity against Pseudomonas aeruginosa PA14 PA5003 harboring mutation in conserved hypothetical protein by Etest method; summary of the method: as §1
[42] = test system: Pseudomonas aeruginosa; test: Antimicrobial activity against Pseudomonas aeruginosa PA14 PA2970 harboring rpmF mutant gene by Etest method; summary of the method: as §2
[43] = test system: Pseudomonas aeruginosa; test: Antimicrobial activity against Pseudomonas aeruginosa PA14 PA5192 harboring pckA mutant gene by Etest method; summary of the method: as §1
[44] = test system: Pseudomonas aeruginosa; test: Antimicrobial activity against Pseudomonas aeruginosa PA14 PA5002 harboring mutation in hypothetical protein by Etest method; summary of the method: as §1
[45] = test system: Pseudomonas aeruginosa; test: Antimicrobial activity against Pseudomonas aeruginosa PA14 PA0401 harboring mutation in Noncatalytic dihydroorotase-like protein by Etest method; summary of the method: as §2
[46] = test system: Pseudomonas aeruginosa; test: Antimicrobial activity against Pseudomonas aeruginosa PA14 PA4402 harboring argJ mutant gene by Etest method; summary of the method: as §1
[47] = test system: Pseudomonas aeruginosa; test: Antimicrobial activity against Pseudomonas aeruginosa PA14 PA1483 harboring cycH mutant gene by Etest method; summary of the method: as §2
[48] = test system: Pseudomonas aeruginosa; test: Antimicrobial activity against Pseudomonas aeruginosa PA14 PA1011 harboring mutation in putative lipoprotein by Etest method; summary of the method: as §2

SMILES: C[C@@H](O)[C@H]1C(=O)N2C(C(=O)O)=C(S[C@@H]3CN[C@H](C(=O)N(C)C)C3)[C@H](C)[C@H]12 [MEROPENEM]
- MIC [1]: 0.047 µg/mL (≈ 0.123 µM)
- MIC [2]: 0.125 µg/mL (≈ 0.326 µM)
- MIC [3]: 0.19 µg/mL (≈ 0.495 µM)
- MIC [4]: 0.125 µg/mL (≈ 0.326 µM)
- MIC [5]: 0.094 µg/mL (≈ 0.245 µM)
- MIC [6]: 0.125 µg/mL (≈ 0.326 µM)
- MIC [7]: 0.125 µg/mL (≈ 0.326 µM)
- MIC [8]: 0.064 µg/mL (≈ 0.167 µM)
- MIC [9]: 0.125 µg/mL (≈ 0.326 µM)
- MIC [10]: 0.38 µg/mL (≈ 0.991 µM)
- MIC [11]: 0.125 µg/mL (≈ 0.326 µM)
- MIC [12]: 0.38 µg/mL (≈ 0.991 µM)
- MIC [13]: 0.125 µg/mL (≈ 0.326 µM)
- MIC [14]: 0.094 µg/mL (≈ 0.245 µM)
- MIC [15]: 0.047 µg/mL (≈ 0.123 µM)
- MIC [16]: 0.125 µg/mL (≈ 0.326 µM)
- MIC [17]: 0.125 µg/mL (≈ 0.326 µM)
- MIC [18]: 0.125 µg/mL (≈ 0.326 µM)
- MIC [19]: 0.19 µg/mL (≈ 0.495 µM)
- MIC [20]: 0.094 µg/mL (≈ 0.245 µM)
- MIC [21]: 0.064 µg/mL (≈ 0.167 µM)
- MIC [22]: 0.125 µg/mL (≈ 0.326 µM)
- MIC [23]: 0.125 µg/mL (≈ 0.326 µM)
- MIC [24]: 0.125 µg/mL (≈ 0.326 µM)
- MIC [25]: 0.125 µg/mL (≈ 0.326 µM)
- MIC [26]: 0.125 µg/mL (≈ 0.326 µM)
- MIC [27]: 0.38 µg/mL (≈ 0.991 µM)
- MIC [28]: 0.25 µg/mL (≈ 0.652 µM)
- MIC [29]: 0.125 µg/mL (≈ 0.326 µM)
- MIC [30]: 0.023 µg/mL (≈ 0.06 µM)
- MIC [31]: 0.125 µg/mL (≈ 0.326 µM)
- MIC [32]: 0.125 µg/mL (≈ 0.326 µM)
- MIC [33]: 0.094 µg/mL (≈ 0.245 µM)
- MIC [34]: 0.25 µg/mL (≈ 0.652 µM)
- MIC [35]: 0.064 µg/mL (≈ 0.167 µM)
- MIC [36]: 0.125 µg/mL (≈ 0.326 µM)
- MIC [37]: 0.125 µg/mL (≈ 0.326 µM)
- MIC [38]: 0.094 µg/mL (≈ 0.245 µM)
- MIC [39]: 0.094 µg/mL (≈ 0.245 µM)
- MIC [40]: 0.125 µg/mL (≈ 0.326 µM)
- MIC [41]: 0.25 µg/mL (≈ 0.652 µM)
- MIC [42]: 0.125 µg/mL (≈ 0.326 µM)
- MIC [43]: 0.25 µg/mL (≈ 0.652 µM)
- MIC [44]: 0.094 µg/mL (≈ 0.245 µM)
- MIC [45]: 0.064 µg/mL (≈ 0.167 µM)
- MIC [46]: 0.19 µg/mL (≈ 0.495 µM)
- MIC [47]: 0.125 µg/mL (≈ 0.326 µM)
- MIC [48]: 0.19 µg/mL (≈ 0.495 µM)
